The values that follow come from ChEMBL document CHEMBL3875149, “New piperidine-hydrazone derivatives: Synthesis, biological evaluations and molecular docking studies as AChE and BChE inhibitors” (Eur J Med Chem, 2016).

Data set [1] can be described thus: Cytotoxicity against human A549 cells assessed as decrease in cell viability after 24 hrs by MTT assay. As to conditions: A549, 24 h. Format: functional, cell-based. In a few lines: (§1)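 A549 cells were kept in RPMI and BJ fibroblasts in EMEM, each with 10% FBS and 1% penicillin/streptomycin at 37℃ and 5% CO2. MTT was added at 0.5 mg/mL final for 3 h, formazan was dissolved in DMSO and read at 540 nm. Survival is expressed as % of the 0.1% DMSO control, and IC50 was derived from it.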

The next data set deals with Acetylcholinesterase (Electrophorus electricus, UniProt O42275). Briefly: Inhibition of electric eel acetylcholinesterase using acetylthiocholine iodide as substrate by Ellman's method. Background: Ellman's reagent forms a yellow product with free thiols.
Sequence of Acetylcholinesterase (O42275 whole entry): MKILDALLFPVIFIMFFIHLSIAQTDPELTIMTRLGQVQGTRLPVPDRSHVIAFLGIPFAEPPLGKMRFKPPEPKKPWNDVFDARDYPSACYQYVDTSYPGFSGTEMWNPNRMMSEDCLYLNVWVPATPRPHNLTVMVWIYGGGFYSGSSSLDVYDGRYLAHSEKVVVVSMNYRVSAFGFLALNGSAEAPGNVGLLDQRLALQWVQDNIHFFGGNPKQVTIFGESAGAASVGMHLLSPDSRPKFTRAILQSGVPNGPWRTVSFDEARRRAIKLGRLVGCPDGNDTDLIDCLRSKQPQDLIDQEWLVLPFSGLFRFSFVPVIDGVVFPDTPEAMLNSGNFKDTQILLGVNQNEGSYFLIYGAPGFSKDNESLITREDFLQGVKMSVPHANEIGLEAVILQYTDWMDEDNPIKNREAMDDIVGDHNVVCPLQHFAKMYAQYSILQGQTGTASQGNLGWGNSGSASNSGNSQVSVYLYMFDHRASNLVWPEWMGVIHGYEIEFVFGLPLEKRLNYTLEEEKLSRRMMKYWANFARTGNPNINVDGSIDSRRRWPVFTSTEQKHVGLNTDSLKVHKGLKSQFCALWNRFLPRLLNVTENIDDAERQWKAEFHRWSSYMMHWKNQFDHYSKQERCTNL
The target of the next data set is Cholinesterase (Equus caballus, UniProt P81908). Briefly: Inhibition of horse serum butyrylcholinesterase by Ellman's method. An outline of the steps: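 Spectrophotometric Ellman assay using horse serum BChE, run alongside a parallel electric eel AChE assay. Inhibition reported as IC50 in µM.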
Sequence of Cholinesterase (P81908 whole entry): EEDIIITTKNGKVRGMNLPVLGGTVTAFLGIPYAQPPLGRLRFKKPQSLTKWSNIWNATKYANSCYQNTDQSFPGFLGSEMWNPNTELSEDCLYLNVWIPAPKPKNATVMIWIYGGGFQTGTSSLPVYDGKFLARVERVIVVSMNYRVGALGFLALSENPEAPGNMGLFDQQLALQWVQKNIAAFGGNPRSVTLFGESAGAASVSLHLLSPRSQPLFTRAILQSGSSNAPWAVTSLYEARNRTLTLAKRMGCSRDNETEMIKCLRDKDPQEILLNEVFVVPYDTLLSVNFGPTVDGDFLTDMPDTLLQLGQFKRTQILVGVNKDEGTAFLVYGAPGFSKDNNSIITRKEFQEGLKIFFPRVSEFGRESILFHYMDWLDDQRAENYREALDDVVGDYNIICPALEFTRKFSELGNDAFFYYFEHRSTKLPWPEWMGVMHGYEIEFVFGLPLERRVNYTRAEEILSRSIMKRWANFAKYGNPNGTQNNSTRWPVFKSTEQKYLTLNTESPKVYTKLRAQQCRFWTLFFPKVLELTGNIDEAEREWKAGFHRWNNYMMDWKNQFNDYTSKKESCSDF
A short description of data set [2]: Antioxidant activity assessed as inhibition of beta carotene/ linoleic acid peroxidation after 120 mins by spectrophotometric analysis. The class given is functional. In a few lines:
(§2)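 Spectrophotometric radical-scavenging or β-carotene bleaching test, with DMSO as negative control and BHT and α-tocopherol as positive controls. The value is reported as IC50 in µM.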

Data set [3] can be described thus: Antioxidant activity assessed as ABTS radical scavenging activity by spectrophotometric analysis. The class given is functional. An outline of the steps: as §2
Data set [4] is described as follows: Antioxidant activity assessed as cupric reducing capacity after 1 hr by spectrophotometric analysis. The class given is functional.
Data set [5] is described as follows: Antioxidant activity assessed as DPPH free radical scavenging activity after 2 hrs by spectrophotometric analysis. The class given is functional. An outline of the steps: as §2
Background: Loss of DPPH colour is used to gauge radical scavenging.

Data set [6] in a line: Cytotoxicity against human BJ cells assessed as decrease in cell viability after 24 hrs by MTT assay. The class given is toxicity, cell-based. In a few lines:
as §1

By IC50 is commonly meant the concentration that inhibits the measured activity by half.

Molecules are shown by their SMILES.

Turning to `CCOC(=O)N1CCC(=NNC(=O)c2ccc(Cl)cc2)CC1`, the IC50 was above 400 µM in data set [1]; 81.8 µM against Acetylcholinesterase; 69.5 µM on Cholinesterase; 72.3 µM in data set [2]; 63.9 µM in data set [3]; 59 µM in data set [5]. For the same molecule, in data set [4], the A0.5 stood at 23.5 µM. In addition, in data set [6], the IC50 at 24 h is above 400 µM.
With `CCOC(=O)N1CCC(=NNC(=O)c2ccc([N+](=O)[O-])cc2)CC1`, the IC50 in data set [1] was above 400 µM; at Acetylcholinesterase, 125 µM; at Cholinesterase it was 156 µM; in data set [2], 40.2 µM; in data set [3], 10.9 µM; in data set [5] it was 51.7 µM. Moreover, the A0.5 in data set [4] stood at 13.3 µM. In addition, the IC50 at 24 h in data set [6] is above 400 µM.
With `O=C(NN=C1CC(c2ccccc2)NC(c2ccccc2)C1)c1ccc(F)cc1C(F)(F)F` (configuration not stated), the IC50 was above 400 µM in data set [1]; 49.5 µM against Acetylcholinesterase; 52.4 µM against Cholinesterase; 115 µM in data set [2]; 88.5 µM in data set [3]; 88.3 µM in data set [5]. Also, the A0.5 in data set [4] was determined as 88.2 µM. For the same molecule, the IC50 at 24 h in data set [6] was above 400 µM.
As to `O=[N+]([O-])c1ccc(NN=C2CC(c3ccccc3)NC(c3ccccc3)C2)c([N+](=O)[O-])c1` (configuration not stated), the IC50 in data set [1] is above 400 µM; in data set [2], 28.2 µM; in data set [3] it was 19.2 µM; in data set [5], 20 µM. Also, the A0.5 in data set [4] came out at 29.2 µM. Besides, the IC50 at 24 h in data set [6] is above 400 µM.
In the case of `O=C(NN=C1CC(c2ccccc2)NC(c2ccccc2)C1)c1ccccc1` (configuration not stated), the IC50 in data set [1] was above 400 µM; against Acetylcholinesterase, 99.7 µM; on Cholinesterase, 66 µM; in data set [2] it was 41.9 µM; in data set [3] it was 238 µM; in data set [5], 42 µM. The A0.5 in data set [4] was determined as 45.4 µM. Further, the IC50 at 24 h in data set [6] is above 400 µM.
For the molecule `CCOC(=O)N1CCC(=NNC(=O)c2ccc(C)cc2)CC1`, the IC50 in data set [1] is above 400 µM; against Acetylcholinesterase, 94.8 µM; against Cholinesterase it was 76.9 µM; in data set [2], 52.5 µM; in data set [3], 28.1 µM; in data set [5], 75.5 µM. The A0.5 in data set [4] is 11.1 µM. Moreover, the IC50 at 24 h in data set [6] is above 400 µM.
Take `COc1ccc(C(=O)NN=C2CC(c3ccccc3)NC(c3ccccc3)C2)cc1` (configuration not stated): the IC50 in data set [1] was above 400 µM; at Acetylcholinesterase, 92.2 µM; against Cholinesterase, 110 µM; in data set [2], 34.5 µM; in data set [3] it was 27.9 µM; in data set [5], 75.8 µM. Besides, the A0.5 in data set [4] came to 77.7 µM. Also, the IC50 at 24 h in data set [6] was above 400 µM.
With `CCOC(=O)N1CCC(=NNC(=O)c2ccc(F)cc2C(F)(F)F)CC1`, the IC50 in data set [1] is above 400 µM; on Acetylcholinesterase, 124 µM; against Cholinesterase, 99.6 µM; in data set [2] it was 68.2 µM; in data set [3] it was 41.9 µM; in data set [5] it was 86.8 µM. For the same molecule, the A0.5 in data set [4] was 25.6 µM. Also, the IC50 at 24 h in data set [6] was above 400 µM.
On to `Cc1c(C)c2c(c(C)c1O)CC[C@@](C)(CCC[C@H](C)CCC[C@H](C)CCCC(C)C)O2` [ALPHA-TOCOPHEROL], for which the IC50 in data set [2] was determined as 4.5 µM; in data set [3], 4.87 µM; in data set [5], 12.3 µM. Also, in data set [4], the A0.5 was found to be 40.5 µM.
Take `O=C(NN=C1CC(c2ccccc2)NC(c2ccccc2)C1)c1ccc(C(F)(F)F)cc1` (configuration not stated): the IC50 in data set [1] was above 400 µM; against Acetylcholinesterase, 84.4 µM; on Cholinesterase it was 99.1 µM; in data set [2], 55.3 µM; in data set [3], 153 µM; in data set [5], 65 µM. Moreover, the A0.5 in data set [4] turned out to be 92.1 µM. Moreover, the IC50 at 24 h in data set [6] is above 400 µM.
For `Cc1cc(C(C)(C)C)c(O)c(C(C)(C)C)c1` [BUTYLATED HYDROXYTOLUENE], the IC50 in data set [2] is 2.34 µM; in data set [3] it was 2.91 µM; in data set [5] it was 55 µM. In addition, the A0.5 in data set [4] came out at 3.8 µM.
As to `O=C(NN=C1CC(c2ccccc2)NC(c2ccccc2)C1)c1ccc([N+](=O)[O-])cc1` (configuration not stated), the IC50 in data set [1] was above 400 µM; on Acetylcholinesterase, 63.9 µM; on Cholinesterase it was 86.8 µM; in data set [2] it was 45.2 µM; in data set [3], 170 µM; in data set [5], 88.1 µM. Also, the A0.5 in data set [4] was 17.8 µM. Further, the IC50 at 24 h in data set [6] is above 400 µM.
`O=C(NN=C1CC(c2ccccc2)NC(c2ccccc2)C1)c1ccc(C(F)(F)F)cc1F` (configuration not stated): the IC50 in data set [1] was above 400 µM; on Acetylcholinesterase it was 90.1 µM; against Cholinesterase, 117 µM; in data set [2], 41.1 µM; in data set [3], 63.5 µM; in data set [5], 70.2 µM. Moreover, in data set [4], the A0.5 amounted to 85.2 µM. Further, the IC50 at 24 h in data set [6] is above 400 µM.
As to `O=C(NN=C1CC(c2ccccc2)NC(c2ccccc2)C1)c1ccc(Cl)cc1` (configuration not stated), the IC50 in data set [1] is above 400 µM; against Acetylcholinesterase it was 41.2 µM; on Cholinesterase it was 35.3 µM; in data set [2] it was 43.6 µM; in data set [3], 67.9 µM; in data set [5], 96.7 µM. Further, the A0.5 in data set [4] was 49.8 µM. Besides, the IC50 at 24 h in data set [6] was above 400 µM.
As for `CCOC(=O)N1CCC(=NNC(=O)c2ccc(F)cc2)CC1`, the IC50 in data set [1] is above 400 µM; against Acetylcholinesterase, 128 µM; on Cholinesterase, 113 µM; in data set [2], 65.5 µM; in data set [3], 39.2 µM; in data set [5], 74.8 µM. Further, in data set [4], the A0.5 turned out to be 4.16 µM. The half-maximal inhibitory concentration (IC50) at 24 h in data set [6] is above 400 µM.
Take `CCOC(=O)N1CCC(=NNC(=O)c2ccc(C(F)(F)F)cc2F)CC1`: the half-inhibitory concentration (IC50) is above 400 µM in data set [1]; 123 µM at Acetylcholinesterase; 95.1 µM on Cholinesterase; 77.4 µM in data set [2]; 59.5 µM in data set [3]; 86 µM in data set [5]. Further, the A0.5 in data set [4] amounted to 27.3 µM. In addition, the IC50 at 24 h in data set [6] is above 400 µM.
In the case of `Cc1ccc(C(=O)NN=C2CC(c3ccccc3)NC(c3ccccc3)C2)cc1` (configuration not stated), the IC50 in data set [1] was above 400 µM; at Acetylcholinesterase, 74.9 µM; against Cholinesterase it was 50.1 µM; in data set [2], 69 µM; in data set [3], 64.1 µM; in data set [5] it was 53.3 µM. In addition, in data set [4], the A0.5 stood at 50.6 µM. Also, in data set [6], the IC50 at 24 h is above 400 µM.
As for `CCOC(=O)N1CCC(=NNC(=O)c2ccc(OC)cc2)CC1`, the concentration for half-maximal inhibition (IC50) was above 400 µM in data set [1]; 101 µM at Acetylcholinesterase; 82.2 µM on Cholinesterase; 38.3 µM in data set [3]; 85.4 µM in data set [5]. For the same molecule, the A0.5 in data set [4] was 36.9 µM.
With `O=C(NN=C1CC(c2ccccc2)NC(c2ccccc2)C1)c1ccc(F)cc1` (configuration not stated), the IC50 is above 400 µM in data set [1]; 91.1 µM on Acetylcholinesterase; 72.8 µM on Cholinesterase; 56.6 µM in data set [2]; 83.7 µM in data set [3]; 66 µM in data set [5]. In data set [4], the A0.5 came out at 59.6 µM. Besides, in data set [6], the IC50 at 24 h was above 400 µM.
`CCOC(=O)N1CCC(=NNC(=O)c2ccc(C(F)(F)F)cc2)CC1`: the IC50 was 136 µM against Acetylcholinesterase; 91.6 µM against Cholinesterase; 49.3 µM in data set [2]; 23.5 µM in data set [3]; 33.8 µM in data set [5]. The A0.5 in data set [4] was determined as 51.4 µM. In addition, the IC50 at 24 h in data set [6] is above 400 µM.
